Laboratory results published in ChEMBL document CHEMBL3585334, “α- and β-Santalols Directly Interact with Tubulin and Cause Mitotic Arrest and Cytotoxicity in Oral Cancer Cells” (2015).
Active and inactive are the calls of the source. No cut-off for these calls is given here.

Tests used:
[1] = Growth inhibition of human SCC4 cells after 48 hrs by sulforhodamine B assay; type: functional; settings: SCC-4, 48 h; for CC50: read-out: LC50 (the source's name)
Outline: (§1)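 Cells grown in DMEM with 10% FBS and 50 μg/mL gentamicin. They were exposed for 48 h to at least six concentrations, and the SRB assay was the read-out. GI50 was taken from log concentration–response curves of 3–9 independent experiments, each run in triplicate. Values are ± SEM.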

[2] = Growth inhibition of human CAL27 cells after 48 hrs by sulforhodamine B assay; type: functional; settings: CAL-27, 48 h; outline: as §1
[3] = Growth inhibition of human HSC3 cells after 48 hrs by sulforhodamine B assay; type: functional; settings: HSC-3, 48 h; for CC50: read-out: LC50 (the source's name); outline: as §1
[4] = Growth inhibition of human SCC9 cells after 48 hrs by sulforhodamine B assay; type: functional; settings: SCC-9, 48 h; for CC50: read-out: LC50 (the source's name); outline: as §1
[5] = Growth inhibition of human SCC25 cells after 48 hrs by sulforhodamine B assay; type: functional; settings: SCC-25, 48 h; for CC50: read-out: LC50 (the source's name); outline: as §1
HN5 = test: Growth inhibition of human HN5 cells after 48 hrs by sulforhodamine B assay; type: functional; settings: HN5, 48 h; outline: as §1
[6] = Growth inhibition of human HSC2 cells after 48 hrs by sulforhodamine B assay; type: functional; settings: HSC-2, 48 h; for CC50: read-out: LC50 (the source's name); outline: as §1
SCC-4 [7] = test: Induction of cell cycle arrest in human SCC4 cells assessed as cells accumulation at G2/M phase after 18 hrs by propidium iodide-staining based flow cytometry; type: functional
Outline: (§2)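 SCC-4 cells treated for 18 h with DMSO vehicle, 15 nM paclitaxel, or 1×, 2×, 3× or 4× LC50. Cells were stained with propidium iodide and cell-cycle distribution was read by flow cytometry. Three independent experiments.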

SCC-4 [8] = test: Induction of cell cycle arrest in human SCC4 cells assessed as cells accumulation at G2/M phase at 3 times of LC50 concentration after 18 hrs by propidium iodide-staining based flow cytometry; type: functional; outline: as §2
SCC-4 [9] = test: Induction of cell cycle arrest in human SCC4 cells assessed as cells accumulation at G2/M phase at 4 times of LC50 concentration after 18 hrs by propidium iodide-staining based flow cytometry; type: functional; outline: as §2
SCC-4 [10] = test: Induction of mitotic arrest in human SCC4 cells assessed as increase number of cells with a rounded morphology at 61.2 uM after 18 hrs by immunofluorescence microscopy; type: functional, cell-based
SCC-4 [11] = test: Induction of mitotic arrest in human SCC4 cells assessed as large multipolar spindles at 61.2 uM after 18 hrs by immunofluorescence microscopy; type: functional, cell-based
Tubulin (Sus scrofa) [12] = biological target: T1, Tubulin (Sus scrofa) (UniProt P02554+P02550); test: Inhibition of porcine brain tubulin polymerization at 50 uM
T1 sequence (P02550 whole entry, looked up): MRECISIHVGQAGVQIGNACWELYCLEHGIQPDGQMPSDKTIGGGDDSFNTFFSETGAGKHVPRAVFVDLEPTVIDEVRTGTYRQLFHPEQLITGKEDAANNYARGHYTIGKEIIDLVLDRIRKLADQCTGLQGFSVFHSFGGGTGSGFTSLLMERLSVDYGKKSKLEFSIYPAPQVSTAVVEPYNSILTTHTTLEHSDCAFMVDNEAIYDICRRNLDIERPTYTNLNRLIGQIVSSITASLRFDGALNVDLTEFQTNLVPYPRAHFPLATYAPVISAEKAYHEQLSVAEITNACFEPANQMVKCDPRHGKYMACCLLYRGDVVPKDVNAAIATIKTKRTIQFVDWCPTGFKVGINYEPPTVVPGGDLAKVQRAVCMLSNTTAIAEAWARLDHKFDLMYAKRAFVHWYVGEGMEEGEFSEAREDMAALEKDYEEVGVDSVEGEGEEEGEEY
T1 sequence (P02554 whole entry, looked up): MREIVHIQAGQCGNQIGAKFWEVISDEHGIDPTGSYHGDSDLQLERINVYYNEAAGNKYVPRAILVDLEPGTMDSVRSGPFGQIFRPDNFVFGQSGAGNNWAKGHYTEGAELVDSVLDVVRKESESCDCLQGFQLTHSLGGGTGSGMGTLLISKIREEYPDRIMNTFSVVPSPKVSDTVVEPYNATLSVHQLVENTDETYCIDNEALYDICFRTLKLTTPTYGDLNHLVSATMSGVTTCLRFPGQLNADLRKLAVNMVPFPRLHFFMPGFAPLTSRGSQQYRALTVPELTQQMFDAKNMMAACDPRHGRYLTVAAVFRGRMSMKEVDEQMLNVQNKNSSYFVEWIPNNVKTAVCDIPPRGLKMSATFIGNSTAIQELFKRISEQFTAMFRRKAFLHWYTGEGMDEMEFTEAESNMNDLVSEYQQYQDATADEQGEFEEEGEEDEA

Tubulin (Sus scrofa) [13] = biological target: T1, Tubulin (Sus scrofa); test: Binding affinity to porcine brain tubulin relative to vinblastine
Outline: (§3)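 Displacement of colchicine or vinblastine from purified tubulin, with the santalol at up to 7000-fold excess over the reference drug.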

Tubulin (Sus scrofa) [14] = biological target: T1, Tubulin (Sus scrofa); test: Binding affinity to porcine brain tubulin relative to colchicine; outline: as §3
SCC-4 [15] = test: Induction of mitotic arrest in human SCC4 cells assessed as increase number of cells with a rounded morphology at 55.6 uM after 18 hrs by immunofluorescence microscopy; type: functional, cell-based
SCC-4 [16] = test: Induction of mitotic arrest in human SCC4 cells assessed as punctuate and numerous spindles at 55.6 uM after 18 hrs by immunofluorescence microscopy; type: functional, cell-based
Tubulin (Sus scrofa) [17] = biological target: T1, Tubulin (Sus scrofa); test: Inhibition of porcine brain tubulin polymerization

Row | Structure (SMILES) | GI50 [1] [µM] | TGI [1] [µM] | CC50 [1] [µM] | GI50 [2] [µM] | TGI [2] [µM] | GI50 [3] [µM] | TGI [3] [µM] | CC50 [3] [µM] | GI50 [4] [µM] | TGI [4] [µM] | CC50 [4] [µM] | GI50 [5] [µM] | TGI [5] [µM] | CC50 [5] [µM] | GI50 (HN5) [µM] | TGI (HN5) [µM] | GI50 [6] [µM] | TGI [6] [µM] | CC50 [6] [µM] | Activity (SCC-4 [7]) | also measured
1 | C=C1[C@@H]2CC[C@@H](C2)[C@@]1(C)CC/C=C(/C)CO | 5.8 | 10 | 14.3 | 5.7 | 8.4 | 4.4 | 6.1 | 9.1 | 4.2 | 6.8 | 14.5 | 4.2 | 6.3 | 11.1 | 6.3 | 9.6 | 7.3 | 9.4 | 11.9 | Dose-dependent effect | Activity (SCC-4 [8]): Active; Activity (SCC-4 [9]): Active; Activity (SCC-4 [10]): Active; Activity (SCC-4 [11]): Active; inhibition (Tubulin (Sus scrofa) [12]): Active; fold change (FC) (Tubulin (Sus scrofa) [13]): > 7000; fold change (FC) (Tubulin (Sus scrofa) [14]): > 7000
2 | C/C(=C/CC[C@]1(C)C2C[C@@H]3[C@H](C2)C31C)CO | 4.5 | 7.7 | 14 | 5.5 | 7.6 | 3.9 | 5.4 | 7.7 | 3.4 | 5.3 | 9 | 3.5 | 6 | 11.6 | 5.3 | 8.2 | 4.6 | 9.2 | 10.8 | Dose-dependent effect | LC50 [2]: 11 µM; LC50 (HN5): 12.2 µM; Activity (SCC-4 [9]): Active; Activity (SCC-4 [15]): Active; Activity (SCC-4 [16]): Active; inhibition (Tubulin (Sus scrofa) [12]): Active; inhibition (Tubulin (Sus scrofa) [17]): Dose-dependent effect; fold change (FC) (Tubulin (Sus scrofa) [13]): > 7000; fold change (FC) (Tubulin (Sus scrofa) [14]): > 7000
